Assays:
[1] = Antiinflammatory activity in rat PMNC assessed as inhibition of platelet activating factor-induced beta-glucuronidase release at 10 uM treated 15 mins before PAF by spectrophotometry; format: functional
[2] = Hepatoprotective activity in rat WB-F344 cells assessed as inhibition of D-galactosamine-induced cytotoxicity at 100 uM treated 1 hr before D-galactosamine challenge after 24 hrs by MTT assay; format: functional
Summary of the method: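 Cells plated at 1 × 10⁴ per well in DMEM with 10% fetal calf serum, penicillin and streptomycin, precultured 24 h at 37 °C, 5% CO₂. Sample added in fresh medium 1 h before 50 mM DL-galactosamine for 24 h. Sample toxicity run in parallel without galactosamine. MTT 0.5 mg/mL for 4 h, formazan dissolved in DMSO, OD 490 nm, % inhibition calculated.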

[3] = tested on: BGC-823; assay: Cytotoxicity against human BGC823 cells; format: functional, cell-based
[4] = tested on: A2780; assay: Cytotoxicity against human A2780 cells; format: functional, cell-based

Structure (SMILES) | inhibition at 10 µM [1] [%] | inhibition at 100 µM [2] [%] | IC50 [3] [nM] | IC50 [4] [nM]
COc1cc([C@@H](OC)[C@@H](C)C(C)=O)ccc1O | 67 | 47 |  | 
COc1cc([C@@H](O)[C@@H](C)C(C)=O)ccc1O |  | 43 |  | 
COc1cc([C@@H]2c3c(cc(OC)c(O)c3OC)C[C@@H](C)[C@H]2C)ccc1O | 47 |  |  | 
CCO[C@H](c1ccc(O)c(OC)c1)[C@@H](C)C(C)=O | 42 | 54 |  | 
COc1cc([C@H]2OC(=O)[C@](C)(O)[C@@H]2C)ccc1O | 76 | 39 |  | 
O=C(O)C[C@]12OC(=O)C[C@H]1O[C@@H]1Cc3c(O)cc(O)cc3O[C@@H]12 | 46 | 40 |  | 
COc1cc([C@H]2c3cc(O)c(OC)cc3C[C@@H](C)[C@@H]2C)ccc1O | 48 |  |  | 
C=C1OC(=O)/C(=C/CCCCCCCCCCCCCCCCC)[C@H]1O |  |  | 130 | 2660
COC(=O)c1cc(OC)c2c(c1-c1c(CO)cc(OC)c3c1OCO3)OCO2 [BICYCLOL] |  | 41 |  | 
CC[C@@]1(O)C(=O)OCc2c1cc1n(c2=O)Cc2cc3ccccc3nc2-1 [CAMPTOTHECIN] |  |  | 210 | 
C#CCCCCCCCC/C=C/C1=C[C@H](C)OC1=O [HAMABIWALACTONE A] | 60 |  |  | 
COc1cc(C[C@@H](C)[C@@H](C)Cc2ccc(O)c(OC)c2)ccc1O [MESODIHYDROGUAIARETIC ACID] | 54 |  |  | 

Source: ChEMBL document CHEMBL1153739, “Chemical constituents of the bark of Machilus wangchiana and their biological activities” (J Nat Prod, 2009)
